Data set [1] deals with Mus musculus. Kind of data set: Anticonvulsant activity in mouse assessed as protection against maximal electroshock-induced seizure at 1 mmol/kg, ip administered 30 min prior to maximal electroshock-challenge measured after 60 mins relative to control. It is filed as functional. For orientation: In the maximal electroshock model the usual endpoint is tonic extension of the hind limbs.

For data set [2], the system named is Mus musculus. As to the kind of experiment: Anticonvulsant activity in mouse assessed as protection against strychnine-induced seizure at 1 mmol/kg, ip administered 30 min prior to strychnine-challenge measured after 60 mins relative to control. It is filed as functional.
The subject of data set [3] is Mus musculus. Kind of data set: Anticonvulsant activity in mouse assessed as protection against pentylenetetrazol-induced seizure at 1 mmol/kg, ip administered 30 min prior to pentylenetetrazol-challenge measured after 60 mins relative to control. Type of data set: functional.
Data set [4] is filed under the species Mus musculus. Kind of data set: Protective index, ratio of TD50 for mouse to ED50 for pentylenetetrazol-induced seizure in mouse. It is filed as functional. The procedure, abridged:
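Mice. Index is TD50/ED50. TD50 is the dose causing minimal neurological toxicity in 50% of mice in the Chimney test. ED50 is the dose protecting 50% of mice against pentylenetetrazole-induced seizures. Both are estimated from testing at several doses.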

A short description of data set [5]: Toxicity in ip dose mouse assessed as mortality. Type of data set: organism-based. The note with it: in vivo. The essentials: (§1)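 In mice, LD50 is the dose causing 50% mortality. ED50 is the dose protecting 50% of mice against pentylenetetrazole-induced seizures. Therapeutic index = LD50/ED50.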
Data set [6] in a line: Therapeutic index, ratio of LD50 for mouse to ED50 for pentylenetetrazol-induced seizure in mouse. It is filed as organism-based. The note with it: in vivo, read-out: Ratio LD50/ED50. The essentials: as §1
Data set [7] is described as follows: Neurotoxicity in ip dosed mouse assessed as impaired motor coordination administered 30 mins prior to test by chimney test. Type of data set: toxicity, organism-based. As to conditions: in vivo. The essentials: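 Mice, Chimney test. TD50 is the dose that produces minimal neurological toxicity (impaired motor coordination) in 50% of animals, estimated from testing at several doses.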

In data set [8] the test system is Mus musculus. Kind of data set: Anticonvulsant activity in ip dosed mouse assessed as protection against pentylenetetrazol-induced seizure administered 30 min prior to pentylenetetrazol-challenge measured after 60 mins. It is filed as functional. The essentials:
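Mice received several doses for quantification. ED50 taken as the dose protecting 50% of mice against pentylenetetrazol-induced seizures.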

For data set [9], the system named is Mus musculus. As to the kind of experiment: Anticonvulsant activity in mouse assessed as protection against picrotoxin-induced seizure at 1 mmol/kg, ip administered 30 min prior to picrotoxin-challenge measured after 60 mins relative to control. It is filed as functional.
Another data set has as its system UACC-62. As to the kind of experiment: Growth inhibition of human UACC62 cells at 10 uM relative to control. It is filed as functional. As to conditions: read-out: GI. The essentials: (§2)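 Single-dose screen across the 60-cell-line human tumor panel at 10 μM. Growth inhibition is reported as a percentage, taken as 100 minus the % growth relative to untreated control.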

Another data set has as its system MDA-MB-435. Kind of data set: Growth inhibition of human MDA-MB-435 cells at 10 uM relative to control. As to conditions: read-out: GI. Type of data set: functional. The procedure, abridged:
(§3)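 Each cell line in a 60-line human tumour panel exposed to one 10 μM concentration. Growth inhibition percentage computed as 100 minus the percentage activity relative to control.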

The subject of the next data set is U-251. As to the kind of experiment: Growth inhibition of human U251 cells at 10 uM relative to control. The note with it: read-out: GI. It is filed as functional. The essentials:
as §2

The next data set concerns LOX IMVI. Kind of data set: Growth inhibition of human LOXIMVI cells at 10 uM relative to control. As to conditions: read-out: GI. Type of data set: functional. The essentials: as §3
Another data set has as its system SF-295. Kind of data set: Growth inhibition of human SF295 cells at 10 uM relative to control. Type of data set: functional. The note with it: read-out: GI. The procedure, abridged:
as §3

For another data set, the system named is HT-29. Kind of data set: Growth inhibition of human HT-29 cells at 10 uM relative to control. Type of data set: functional. As to conditions: read-out: GI. The procedure, abridged:
as §3

The test system of a further data set is EKVX. As to the kind of experiment: Growth inhibition of human EKVX cells at 10 uM relative to control. The note with it: read-out: GI. Type of data set: functional. The essentials: as §3
Another data set relates to RPMI-8226. As to the kind of experiment: Growth inhibition of human RPMI8226 cells at 10 uM relative to control. It is filed as functional. The note with it: read-out: GI. The essentials: as §3
The subject of a further data set is SR. Kind of data set: Growth inhibition of human SR cells at 10 uM relative to control. Type of data set: functional. The note with it: read-out: GI. The procedure, abridged: as §2
The subject of another data set is MOLT-4. Kind of data set: Growth inhibition of human MOLT4 cells at 10 uM relative to control. As to conditions: read-out: GI. Type of data set: functional. The essentials: as §3
The test system of a further data set is K562. Kind of data set: Growth inhibition of human K562 cells at 10 uM relative to control. It is filed as functional. The note with it: read-out: GI. The procedure, abridged: as §3
Another data set has as its system CCRF-CEM. As to the kind of experiment: Growth inhibition of human CCRF-CEM cells at 10 uM relative to control. It is filed as functional. The note with it: read-out: GI. The essentials:
as §3

The next data set relates to HL-60(TB). As to the kind of experiment: Growth inhibition of human HL-60(TB) cells at 10 uM relative to control. It is filed as functional. The note with it: read-out: GI. The essentials: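 Single-dose screen at 10 μM across the 60-cell-line tumour panel. Percent growth inhibition = 100 minus percent growth activity relative to untreated control.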
For the next data set, the system named is T47D. As to the kind of experiment: Growth inhibition of human T47D cells at 10 uM relative to control. The note with it: read-out: GI. Type of data set: functional. The essentials:
as §2

The next data set deals with BT-549. Kind of data set: Growth inhibition of human BT549 cells at 10 uM relative to control. Type of data set: functional. As to conditions: read-out: GI. The procedure, abridged:
as §3

Another data set concerns A498. As to the kind of experiment: Growth inhibition of human A498 cells at 10 uM relative to control. Type of data set: functional. As to conditions: read-out: GI. The essentials: as §3
For a further data set, the system named is OVCAR-8. As to the kind of experiment: Growth inhibition of human OVCAR8 cells at 10 uM relative to control. Type of data set: functional. The note with it: read-out: GI. The essentials: as §3
A further data set relates to SK-MEL-28. As to the kind of experiment: Growth inhibition of human SK-MEL-28 cells at 10 uM relative to control. It is filed as functional. As to conditions: read-out: GI. The procedure, abridged:
as §3

For the next data set, the system named is SNB-19. As to the kind of experiment: Growth inhibition of human SNB19 cells at 10 uM relative to control. It is filed as functional. The note with it: read-out: GI. The essentials: as §2
The subject of another data set is SNB-75. As to the kind of experiment: Growth inhibition of human SNB75 cells at 10 uM relative to control. As to conditions: read-out: GI. Type of data set: functional. The essentials: as §2
The next data set deals with SF-539. As to the kind of experiment: Growth inhibition of human SF539 cells at 10 uM relative to control. As to conditions: read-out: GI. Type of data set: functional. The procedure, abridged: as §3
In a further data set the test system is HCT-116. Kind of data set: Growth inhibition of human HCT116 cells at 10 uM relative to control. It is filed as functional. As to conditions: read-out: GI. The procedure, abridged: as §3
In another data set the test system is HCC 2998. Kind of data set: Growth inhibition of human HCC2998 cells at 10 uM relative to control. Type of data set: functional. The note with it: read-out: GI. The procedure, abridged: as §3
A further data set has as its system NCI-H522. Kind of data set: Growth inhibition of human NCI-H522 cells at 10 uM relative to control. Type of data set: functional. The note with it: read-out: GI. The essentials:
as §3

Another data set deals with NCI-H23. Kind of data set: Growth inhibition of human NCI-H23 cells at 10 uM relative to control. It is filed as functional. As to conditions: read-out: GI. The essentials: as §3
The next data set has as its system NCI-H226. Kind of data set: Growth inhibition of human NCI-H226 cells at 10 uM relative to control. As to conditions: read-out: GI. Type of data set: functional. The procedure, abridged:
as §3

For another data set, the system named is A549. Kind of data set: Growth inhibition of human A549 cells at 10 uM relative to control. It is filed as functional. As to conditions: read-out: GI. The essentials:
as §3

Data set [10] in a line: Growth inhibition of human Hs 578T cells at 10 uM relative to control. Type of data set: functional. The note with it: read-out: GI. The essentials:
as §3

Another data set deals with PC-3. As to the kind of experiment: Growth inhibition of human PC3 cells at 10 uM relative to control. It is filed as functional. The note with it: read-out: GI. The essentials:
as §3

Another data set has as its system UO-31. Kind of data set: Growth inhibition of human UO31 cells at 10 uM relative to control. It is filed as functional. As to conditions: read-out: GI. The procedure, abridged: as §2
Another data set has as its system CAKI-1. Kind of data set: Growth inhibition of human CAKI-1 cells at 10 uM relative to control. It is filed as functional. The note with it: read-out: GI. The procedure, abridged:
as §3

One may read the LD50 as the dose expected to kill half of the subjects tested. One may read the TD50 as the dose at which the toxic effect under study appears in half of the subjects. Usually ED50 stands for the dose at which the effect has come halfway, by size or by number of responders.

Regarding `Cc1ccccc1-n1c(C)nc2cc(-n3c(C)nc4ccc(Cl)cc4c3=O)ccc2c1=O`, the Activity was found to be 50% in the data set on Mus musculus [1], 0% with Mus musculus [2] and 33% with Mus musculus [3].

On to `Cc1ccc(S(=O)(=O)Nc2ccc3c(=O)n(-c4ccccc4C)c(C)nc3c2)cc1`, for which the Activity in the data set with Mus musculus [1] turned out to be 0%; in the data set on Mus musculus [2], 0%; with Mus musculus [3], 66%.

Take `Cc1ccccc1-n1c(C)nc2cc(/N=C/c3ccc(Cl)cc3)ccc2c1=O`: in the data set filed under Mus musculus [4], the “Ratio TD50/ED50” value is 2.54. The LD50 in [5] stood at 1810 µmol/kg. Further, the selectivity ratio in [6] was determined as 4.6. Further, the TD50 at 0.5 h in data set [7] amounted to 890 µmol/kg. In addition, the 50% effective dose (ED50) in the data set with Mus musculus [8] came to 350 µmol/kg. Also, the Activity in the data set on Mus musculus [1] worked out at 100%; with Mus musculus [9], 50%; in the data set on Mus musculus [2], 0%; in the data set on Mus musculus [3] it was 100%.

Turning to `Cc1ccccc1-n1c(C)nc2cc(NC(=O)c3cccs3)ccc2c1=O`, the inhibition of growth at 10 µM in the data set with UACC-62 was 8%; with MDA-MB-435, 6%; in the data set with U-251, 12%; in the data set on LOX IMVI, 4.2%; in the data set on SF-295, 6%; with HT-29, 11%. For the same molecule, the inhibition of growth at 10 µM in the data set on EKVX amounted to 11%; in the data set with RPMI-8226 it was 8%; in the data set on SR, 21%; with MOLT-4, 25.6%; in the data set on K562 it was 12.8%; with CCRF-CEM it was 12.2%. The inhibition of growth at 10 µM in the data set with HL-60(TB) was found to be 19.2%; in the data set with T47D it was 7.8%; in the data set with BT-549 it was 8%; in the data set on A498, 9%.

`Cc1ccccc1-n1c(C)nc2cc(NS(=O)(=O)c3ccccc3)ccc2c1=O`: the inhibition of growth at 10 µM in the data set on OVCAR-8 was 5.4%; in the data set with UACC-62, 9%; with SK-MEL-28, 2.4%; with U-251, 4%; in the data set on SNB-19, 4%; with SNB-75, 14.8%. Further, the inhibition of growth at 10 µM in the data set with SF-295 turned out to be 9%; with SF-539, 4%; in the data set on HT-29, 3%; with HCT-116 it was 4%; with HCC 2998, 4%; in the data set with NCI-H522, 2.2%. Besides, the inhibition of growth at 10 µM in the data set with NCI-H23 was 5.2%; in the data set on NCI-H226, 2.5%; with A549, 5%; with EKVX it was 14.3%; in the data set with RPMI-8226 it was 12%; in the data set on MOLT-4, 12.2%. For the same molecule, the inhibition of growth at 10 µM in the data set on K562 was determined as 10%; in the data set on CCRF-CEM it was 13%; with HL-60(TB), 4%; in [10] it was 3.2%; with PC-3, 8%; with UO-31, 13.6%. In addition, the values for the inhibition of growth at 10 µM in the data set with CAKI-1 and with A498 were 4% and 8%, respectively.

Source of the values: ChEMBL document CHEMBL1955778, “Design and synthesis of novel 7-aminoquinazoline derivatives: antitumor and anticonvulsant activities” (Bioorg Med Chem Lett, 2012).
